Assay results published in the RNAGym collection of RNA variant scans (doi:10.1126/science.aae0568).
Fewer inactive variants are shown than the library holds.

B1: tRNA (parent)
chain: GUUCCGUUGGCGUAAUGGUAACGCGUCUCCCUCCUAAGGAGAAGACUGCGGGUUCGAGUCCCGUACGGAACG

Variants of: B1
Assay: yeast fitness relative to wild type (ratio to wild type); higher = fitter; tRNA-Arg(CCU), competitive growth, 37 C, YPD
Summary of the method: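 The tRNA-Arg(CCU) gene variants were made by chemical synthesis with a 3% per-site mutation rate at 69 sites and inserted at the native genomic locus of Saccharomyces cerevisiae. After pooling, the strains were competed in YPD at 37°C for 24 hours in six parallel replicates. Gene amplicons from the start population and each end population were read by 100-nucleotide paired-end sequencing, and Darwinian fitness relative to wild type was taken from genotype frequency changes. Genotypes needed ≥ 100 starting reads, and estimates < 0.5 were set to 0.5.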

Variant | yeast fitness
G25C A40G A65C | 0.653
U16C A37C A42G G56C | ≤ 0.5
U2G G51A | 0.805
A42G U59G U64C C66G | ≤ 0.5
C11G U47G | ≤ 0.5
A15C C22A C31A G38C | ≤ 0.5
A20U C49A G52A C61U | ≤ 0.5
C4G G44A A45C | ≤ 0.5
C4A G12C U19C C22U C24G A43U C61A | ≤ 0.5
U7C G25A U47C U64G G68C | ≤ 0.5
U3C U19A G68A | 0.698
C11G G12C A20C C24G A37G C60G C61U | ≤ 0.5
G23A C27U C60G | 0.525
U2G G10C A43C | ≤ 0.5
C33A A40U U53C C55U C62U | ≤ 0.5
U28C G48C U53C | 0.553
G9C U28C C31U | ≤ 0.5
G9A A36G C46U | 0.683
G10A C11G G44A C49G A65U | ≤ 0.5
C4U A42C G51C A65G | 0.508
A15G G58C G68A | 0.593
G12A A14C C34U A37G | ≤ 0.5
A40G G58A A70U | 0.61
C31U A40G | 0.786

Variant | yeast fitness
A36C C46A C49U | 0.562
U2A U16A C66U A69G | ≤ 0.5
G17A C29G A43G G68C | ≤ 0.5
C34U A65C G67C | ≤ 0.5
U2A A40U G48A | 0.681
G48C G68A | 0.846
C22A C29A C66A | 0.513
C11U A21G C24A G52A | ≤ 0.5
U13C A20G A37G G58A | ≤ 0.5
A14G A43C C66G A69U | ≤ 0.5
U3A C5U | 0.85
G6A A21C U28A | ≤ 0.5
G9C A45U | 0.771
A45C C46G | 1.01
C5G A20C G39C C62U G63C | ≤ 0.5
G18A C62G | 0.676
C5U U35A | 0.615
C27U G39C C49U | ≤ 0.5
A14C C24U A40U G44A A70G | ≤ 0.5
G6A G10C U54C | ≤ 0.5
C5U U28G A45C C66U | 0.599
C5U G58C C66G | ≤ 0.5
U16C C46A G56A | 0.769
C33A A42G A70U | ≤ 0.5

Variant | yeast fitness
A21G U28C | 0.991
U3A C11G A14C C62U G63A | ≤ 0.5
C5G C29U A70C | 0.527
G38C C62U A70U | 0.533
G38C G67A A69U | 0.537
U2C G48A C60A A70G | ≤ 0.5
U13A A20U C27U A42G | ≤ 0.5
G25C C27G G58A | ≤ 0.5
C29G C33G A42C G48A | 0.777
G6C G67A | 0.874
A20U C29G G38C G39A A43C C60G A65C | ≤ 0.5
C30U A36G A37G | 0.548
C24A C27U | 0.702
G25A C31G A70G | 0.642
C5U C30U U47A G67C | 0.542
G25C C30G C33U A45G U47G G50C G63A | ≤ 0.5
C11U G56C | 0.709
C5G A37U A43C A65U | ≤ 0.5
U19A C46A | 1.13
C11G U13G C60U | ≤ 0.5
G50C U54C C62G | 0.622
C33G C62U A70C | 0.618
U2G A21G | 0.917
C4A U16C G17A A69U | ≤ 0.5

Variant | yeast fitness
U13G C27G | 0.537
G12C G48C G52C | ≤ 0.5
C5U C31G G68C | 0.645
G25A A45U A69U | 0.806
C22G U28A G44A | ≤ 0.5
U16C C22A C24A U26C | ≤ 0.5
G41C G50C | 0.695
G18C C49U A69U | ≤ 0.5
C22G U47C G50A | ≤ 0.5
C4G A21G A43C C46A A57C C62G C66U | ≤ 0.5
U3A C22G C24U G39A | ≤ 0.5
G12C C24G U53C C60G | ≤ 0.5
U47C G51C U59C | ≤ 0.5
G25C C46G | 0.938
G6A G39A | 0.916
U2A A20C | 0.928
C5U G10C C30A A36U A42C U64A C66G A69U | ≤ 0.5
A14G C24U U26G | ≤ 0.5
U7G A15C | 0.653
C5A U19C U26G A36C | 0.571
C11A A37U C49G C60G C62G | ≤ 0.5
U2G U19A C46U | ≤ 0.5
G9A G18C | 0.643
A20U A45G C46U C66U A69U | ≤ 0.5

Variant | yeast fitness
U16C C27A | 0.963
C29U A40G U47A | 0.582
U13C C31U G41C C61U | 0.53
U19G C29U A40C | 0.52
U7A C30U A65C | 0.633
C29U A45C G67A | 0.536
C5A G23C G48C C61A | ≤ 0.5
G6A A14C C24U G50A A57U A70U | 0.745
U2G A14C A57U A69U | ≤ 0.5
G12C G17C C22A U32A C34A A65C | ≤ 0.5
A15U G38C A43C | ≤ 0.5
C5G G39A C46U G67A | ≤ 0.5
C4G A14G G44C U47A | ≤ 0.5
U8A C30A | 0.604
G12C C33G A37G A40C C49G G67C | 0.539
C4G A14G A37U G38A G63C | ≤ 0.5
C5G U8C C11G C31G | ≤ 0.5
C11U A15U A57G A69C | ≤ 0.5
U3C C34U U53C | ≤ 0.5
C5U A21U C30G | 0.632
C29A C49U C62U | 0.562
A43G | 0.991
C29A A45G | 0.578
A65C G67A | 0.692

Variant | yeast fitness
C11U G18A A40U | ≤ 0.5
A20G C27U A45C A57C | ≤ 0.5
U16A A69U | 1.03
C5A G10C U26C | 0.518
C29G C46U A70U | 0.618
C29A A42U C46A | 0.619
C11G C61U | 0.656
A14G A40C C55A C66A | ≤ 0.5
A15U A42U C46U C55G | ≤ 0.5
U26C C31G A43C | 0.78
U3A C5U U28A G58A | 0.5
U28C G41C G63A | ≤ 0.5
U7A A15U A40G G68C | 0.514
U2G G41C A65C | 0.534
C4G U26A C27U A42C G51A A65U | ≤ 0.5
A15C G48C C66A | ≤ 0.5
U8C G68U A69C | ≤ 0.5
A43G C49G | 0.732
G6C C61U | 0.726
A20C A45C G63C G67A | ≤ 0.5
U16A A21C C34A A37C G68A | ≤ 0.5
C11G U32G A69C A70U | ≤ 0.5
C11G A21U C55U | ≤ 0.5
C22G A36C C55U C60A C62G A69U | 0.563

Variant | yeast fitness
A15U C46U A65U G68C | ≤ 0.5
C4U U8A A14U A20C A36C A43C G58C C61A | ≤ 0.5
A14G A42C U54A | ≤ 0.5
A20U A40G U64A | 0.508
G10A G17C C30G C33G C61A A69U A70G | ≤ 0.5
C4G U32G | 0.628
G6A A14G G17C | ≤ 0.5
C34G C49G A65G | ≤ 0.5
U3A G41C | 0.694
C5U U47C A57U G67C | ≤ 0.5
U16G C24G C27A | ≤ 0.5
U35C A36U | 0.603
G9A A21U C31G | 0.573
G10A G48C G67C | 0.56
U32C G67U A69C | ≤ 0.5
U2G C22G C27G C30A U32G C55G | ≤ 0.5
U7C G25A | 1.04
U3G A15G A21U C24U G38A | 0.571
C4A C34G G38C | ≤ 0.5
G10A U13C G18C A20U C30A | ≤ 0.5
A21G C29A | 0.693
C4A G25A C29A A37G G50C U59A | ≤ 0.5
C5U C24A C33U U47C G63A G67U | 0.718
